Compound activity (PubChem)
SR-BI DiI inh: inhibitors of SR-BI mediated HDL lipid uptake, primary screen, ldlA[mSR-BI] cells, fluorescence, single point; Scavenger receptor class B member 1 (Mus musculus), Q61009; actives 0.96% (n = 320,000); ldlA[mSR-BI] CHO cells, DiI-HDL uptake fluorescence, 3 h; inhibition, % at 12.5 µM;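 active = mean replicate inhibition of at least 70% and a set share of replicates each scoring 70 or more; inconclusive = meets just one of the two criteria; inactive = fails both criteria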;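 also: 0% = median of neutral control wells and 100% = median of positive control wells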
S100A4 MyoIIA: inhibitors of S100A4-myosin IIA peptide binding, primary screen, biochemical, fluorescence polarization, TAMRA-MyoIIA peptide. inhibition, % at 10.7 µM. actives 0.14% (n = 360,000). AID 652163, 2013;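 active = mean inhibition of at least 70% across replicates, with every replicate also reaching that level; inconclusive = mean inhibition reaches 70% but some replicates fall short; inactive = mean inhibition below 70%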
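incubation = readout 5 min after mixing, signal stable up to 60 min | system = S100A4 monomer protein | buffer or medium = HEPES pH 7.2 with CaCl2, KCl, NaCl, DTT, Triton | benchmarks = neutral control DMSO, positive control TFP | also added = fluorescent myosin IIA peptide, 5 nM | compound dosing = one concentration per compound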
SR-BI uptake up: activators of SR-BI mediated DiI-HDL uptake, primary screen, ldlA[mSR-BI] CHO cells, DiI fluorescence. 3 h; 100 = double the neutral-control signal. activation, % at 12.5 µM. actives 0.096% (n = 320,000). AID 504775, 2011;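 active = mean replicate activation of at least 60% and every replicate at or above 60%; inconclusive = mean or all-replicate condition met, but not both; inactive = mean below 60% and not all replicates reaching 60%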;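 also: 0% = median plate neutral-control signal and 100% = twice that signal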
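Assay system: CHO ldlA[mSR-BI] cells, LDL receptor-null, SR-BI overexpressing; medium: Ham's F12 with 0.5% BSA, HEPES 25 mM, pH 7.4; also added: DiI-HDL 10 µg/mL; timing: 3 h uptake period with compound, 37 °C; signal: DiI fluorescence, bottom read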
dFosB act-1: activators of delta FosB homodimer, primary screen, biochemical, fluorescence polarization, TAMRA-CDK5 oligo, single point; activation, % at 25 µM; actives 0.99% (n = 340,000); purified delta FosB; percent of positive-control signal above neutral wells; Protein FosB (Mus musculus), P13346;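 active = mean activation above about 17%, with every replicate also reaching it, limit read from the data, passing the limit was not always enough; inconclusive = only one of the two conditions met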
PvdQ acylase: P. aeruginosa PvdQ acylase inhibitors, primary screen, biochemical, fluorescence, plate reader and imaging, single point; actives 0.063% (n = 340,000); PvdQ acylase [Pseudomonas aeruginosa LESB58]; purified PvdQ acylase; AID 488965, 2010; inhibition, % at 10 µM; in the data active = inhibition above about 30%, passing the limit was not always enough; inconclusive = no clear call, values can overlap the other calls;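 also: 0% = vehicle neutral wells and 100% = reference inhibitor wells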
RAD54 inh: inhibitors of human RAD54 branch migration, primary screen, biochemical, fluorescence, single point | DNA repair and recombination protein RAD54-like (Homo sapiens), Q92698 | RAD54 Holliday junction branch migration, FAM/BHQ fluorescence | inhibition, % at 10.4 µM | actives 0.14% (n = 360,000) | AID 602329, 2012;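 active = mean normalized replicate activity at least 40 and at least half of replicates scoring 40 or more; inconclusive = only one of the two criteria met; inactive = mean below 40 and under half of replicates reaching 40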;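 also: 0% = median of neutral control wells and 100% = median of positive control wells; inhibitors cause a drop in the FAM fluorescence signal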
Target sequence (Q92698 whole entry, looked up): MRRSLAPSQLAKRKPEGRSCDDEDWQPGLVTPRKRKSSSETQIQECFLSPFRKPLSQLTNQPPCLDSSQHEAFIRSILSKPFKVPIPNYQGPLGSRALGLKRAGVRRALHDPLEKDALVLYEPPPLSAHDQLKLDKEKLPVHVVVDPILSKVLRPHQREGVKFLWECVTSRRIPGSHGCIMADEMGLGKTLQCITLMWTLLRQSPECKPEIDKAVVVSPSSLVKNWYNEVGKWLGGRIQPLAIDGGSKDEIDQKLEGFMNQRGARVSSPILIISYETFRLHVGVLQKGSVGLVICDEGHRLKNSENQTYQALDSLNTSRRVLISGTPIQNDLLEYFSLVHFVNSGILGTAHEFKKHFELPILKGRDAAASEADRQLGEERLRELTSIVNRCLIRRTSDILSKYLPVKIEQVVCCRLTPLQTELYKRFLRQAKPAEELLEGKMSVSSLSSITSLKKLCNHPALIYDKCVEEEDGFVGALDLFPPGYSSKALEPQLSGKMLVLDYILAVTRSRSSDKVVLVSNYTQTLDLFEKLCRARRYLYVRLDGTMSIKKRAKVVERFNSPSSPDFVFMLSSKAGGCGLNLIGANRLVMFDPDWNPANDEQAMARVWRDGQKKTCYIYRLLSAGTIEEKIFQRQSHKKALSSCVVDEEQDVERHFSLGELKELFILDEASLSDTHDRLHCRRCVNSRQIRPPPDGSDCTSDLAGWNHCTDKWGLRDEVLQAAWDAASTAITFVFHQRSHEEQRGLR
dFosB act-2: activators of mouse delta FosB DNA binding, confirmation, biochemical, fluorescence polarization, TAMRA-CDK5 oligo, cherry-picked samples | shares compounds with dFosB act-1 | purified delta FosB; normalised: neutral wells 0, positive control 100 | activation, % at 24.9 µM | 2,400 tested, under 10 active | AID 588690, 2011;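 active = highest replicate activation at or above 34% and every replicate reaching that threshold; inconclusive = meets only one of the two criteria; inactive = meets neither criterion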;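 also: higher polarization means more probe DNA bound by delta FosB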
Numbers without * were called inactive; ? = inconclusive; . = no result shown. Most compounds without a hit are left out; they make up all but 1.6% or so of the library.

SMILES	SR-BI DiI inh	S100A4 MyoIIA	SR-BI uptake up	dFosB act-1	PvdQ acylase	RAD54 inh	dFosB act-2
CCN1CCN(c2cc(C)c3cc(NC(=S)NCCCOC)ccc3n2)CC1	29	2	-29	-11	-10	21	.
O=C(CCCCCn1c(=S)[nH]c2ccc(N3CCOCC3)cc2c1=O)NC1CCN(Cc2ccccc2)CC1	18	-30	-18	1	3	8	.
COC(=O)c1cc(NC(=O)c2ccc(Cn3cc(Cl)cn3)o2)cc(C(=O)OC)c1	18	.	-18	21*	6	0	-1
CC1CCN(S(=O)(=O)c2ccc(NC(=O)Cn3nnc(-c4ccccc4F)n3)cc2)CC1	15	.	-15	78*	1	-1	4
O=C(Nc1ccc(Cl)cc1)Nc1ccc(-c2cnco2)cc1	38	4	-38	39*	-3	7	3
O=C(NC(=S)Nc1cccc(NC(=O)c2ccc(Cl)cc2Cl)c1)c1cccs1	46	.	-46	44*	-3	-1	-1
O=[N+]([O-])c1ccccc1/C=C/C=N/n1c(-c2cc(-c3ccccc3)n[nH]2)n[nH]c1=S	.	-1	.	54*	-16	.	2
COC(=O)c1cccc(NC(=O)NC(=O)c2ccc(Cl)cc2)c1	-3	2	3	41*	-16	-2	3
COc1ccc(C(=O)Nc2ccc(NC(=O)c3cccs3)cn2)cc1	.	-1	.	33*	-6	4	2
COc1cc(OC)cc(C(=O)OC/C(O)=C(\C#N)c2nc3ccccc3[nH]2)c1	12	-2	-12	40*	-7	-8	4
CCOC(=O)C1CCN(C(=O)Nc2cccc(Cl)c2)CC1	-11	.	11	-11	-9	9	.
O=C(Nc1cccc(NC(=O)c2ccco2)c1)c1ccc([N+](=O)[O-])cc1	82*	-6	-82	20*	-7	.	4
O=C(Cn1nc(C(=O)O)c2ccccc2c1=O)Nc1cccc(S(=O)(=O)N2CCCCCC2)c1	12	1	-12	32*	11	.	-1
Cc1cc(C)n(CC(=O)NNC(=O)CCCOc2ccc(Cl)cc2C)n1	1	-2	-1	34*	-13	-1	4
O=C(Oc1cccc(-n2cnnn2)c1)c1sc2ccccc2c1Cl	-21	.	21	143*	1	-4	-2
CCCCn1c(N)c(N(CCC(C)C)C(=O)C2CC(=O)N(c3cccc(SC)c3)C2)c(=O)[nH]c1=O (stereo unspecified)	-4	1	4	40*	-5	-15	6
CCOC(=O)c1cc(-c2ccc(C#N)cc2)nc2c1c(C)nn2CCC#N	63	.	-63	-3	-11	.	.
Cc1cccc(N2C(=O)c3ccc(C(=O)Nc4ccccn4)cc3C2=O)c1	-7	-2	7	62*	-9	-2	5
Cc1ccc(/C=N\NC(=O)c2ccc(Cn3cc(Br)c([N+](=O)[O-])n3)o2)o1	15	-4	-15	27*	-5	.	-8
CCNC(=O)C[C@@H]1CC[C@H]2[C@H](COc3ccc(NC(=O)Nc4ccc(F)cc4)cc3C(=O)N2C)O1	.	12	.	.	.	3	.
COc1ccc(/C=C/C(=O)Nc2ccc(-n3nncc3-c3ccc(OC)c(OC)c3)cc2)cc1OC	70	4	-70	46*	-5	-5	-2
CCN1Cc2c(/C=C/c3ccccc3)nc3ccc(OC)cc3c2N(c2cccc(Cl)c2)C1	52	-6	-52	21*	-1	.	4
O=C(O)c1nn(CC(=O)N2CCN(S(=O)(=O)c3ccc(Cl)cc3)CC2)c(=O)c2ccccc12	.	2	.	30*	0	-2	4
CC(=O)Nc1ccc(NC(=O)c2ccc(OCc3c(C)noc3C)cc2)cc1	26	-3	-26	1	6	4	.
Cc1ccc(NC(=O)c2ncn(CC(=O)NCc3ccccc3)n2)cc1C	-9	-3	9	0	-13	0	.
SMILES	SR-BI DiI inh	S100A4 MyoIIA	SR-BI uptake up	dFosB act-1	PvdQ acylase	RAD54 inh	dFosB act-2
COc1cc(/C=N/NC(=O)c2ccc(N(C)S(=O)(=O)c3ccccc3)cc2)cc(OC)c1OC	49	.	-49	4	-6	.	.
Cc1cc2c(cc1C)C(c1cc(Br)ccc1F)CC(=O)N2 (stereo unspecified)	12	2	-12	22*	-10	.	2
COc1ccc(CCNCC(O)Cn2c3ccccc3c3ccccc32)cc1OC (stereo unspecified)	7	-5	-7	21*	13	.	1
O=C(N/N=C\c1cccc(Cl)c1)c1ccc(Cn2cc(Br)c([N+](=O)[O-])n2)o1	18	.	-18	33*	-4	.	-1
CCN(CC)CCN(C(=O)CCS(=O)(=O)c1ccccc1)c1nc2cc(C)cc(C)c2s1	-26	0	26	43*	-3	-3	6
COC(=O)c1ccc2c(c1)C(=O)/C(=C/c1ccc(C)cc1)O2	6	.	-6	0	-10	-4	.
COc1ccc(NC(=O)N(C)C[C@@H]2Oc3ccc(N(C)C)cc3CC(=O)N([C@@H](C)CO)C[C@H]2C)cc1	.	12	.	.	.	1	.
COc1ccc(CCNC(=O)/C=C\c2ccccc2)cc1OC	17	6	-17	-8	-9	5	.
CCn1c(Oc2ccc(F)cc2)nc2c1c(=O)n(C)c(=O)n2C	1	0	-1	-1	-7	1	.
CCn1c(=S)sc2c(=O)n(CC(=O)Nc3ccc(OC)c(Cl)c3)c(C)nc21	18	11	-18	28*	0	8	3
O=C(Cn1nnc(-c2ccccc2NC(=O)c2ccccc2)n1)Nc1ccc2c(c1)OCCO2	12	.	-12	44*	4	-9	2
CCOC(=O)Nc1ccc2c(c1)N(C(=O)CN)c1ccccc1CC2	-12	0	12	30*	-20	-12	-1
NC(=S)N/N=C/c1coc2cc(Br)ccc2c1=O	10	0	-10	24*	-19	.	0
Cc1ccc(SCc2nc3ccccc3n2CC(=O)Nc2ccccc2)cc1	17	.	-17	0	-15	-22	.
CO[C@@H]1CN(C)C(=O)c2ccc(NC(=O)C3CCCCC3)cc2OC[C@@H](C)N(C)C[C@@H]1C	.	3	.	.	.	3	.
CCOc1ccc2ccccc2c1/C=N/NC(=O)c1ccncc1	18	-2	-18	12	4	9	.
